# Laboratory results: ChEMBL document CHEMBL1132342, “Novel hypotensive agents from Verbesina caracasana. 6. Synthesis and pharmacology of caracasandiamide” (1999)
# How the values were obtained:
# [1] = system: Rattus norvegicus; assay: Change in systolic blood pressure after iv administration of 800 ug/Kg compound (treatment with reserpine(5 mg/kg/day for 2 days, ip)in anesthetized rats; format: functional, Artery
# Outline: (§1)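 Anesthetized rats, n = 6 per group, received iv doses of 200–1600 µg/kg (ratio 2.0) either alone (control) or under pretreatment: continuous iv papaverine infusion 1 mg/kg/min, reserpine 5 mg/kg/day ip for 2 days, or hexamethonium 5 mg/kg iv. Peak changes in BP, heart rate and dP/dt recorded; means ± SE, p < 0.05 versus control.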
# [2] = system: Rattus norvegicus; assay: Change in diastolic blood pressure after iv administration of 1600 ug/Kg in the presence of noradrenaline (agonist) in anesthetized rats; format: functional, Artery
# Outline: (§2)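 Urethane-anesthetized male Wistar rats (16 rats, two equal groups) received 400 or 1600 µg/kg compound iv. Cardiovascular responses to iv agonist boluses (noradrenaline 1 µg/kg, acetylcholine 2.50 µg/kg, adrenaline, isoprenaline) were measured before and after compound dosing. Peak responses are given as mean ± SE; p < 0.05 versus control mean.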
# [3] = system: Rattus norvegicus; assay: Change in heart rate after iv administration of 400 ug/Kg in the presence of acetylcholine (agonist) in anesthetized rats; format: functional; outline: as §2
# [4] = system: Rattus norvegicus; assay: Change in systolic blood pressure after iv administration of 400 ug/Kg in the presence of noradrenaline (agonist) in anesthetized rats; format: functional, Artery
# Outline: (§3)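 Anesthetized male Wistar rats, two groups of 8, received 400 or 1600 µg/kg iv. Before and after this dose, iv agonist challenges were given: noradrenaline 1 µg/kg, adrenaline, acetylcholine 2.50 µg/kg, or isoprenaline. Systolic/diastolic BP, heart rate and dP/dt responses were recorded before (control) and after dosing; significance was set at p < 0.05 versus control.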
# [5] = system: Rattus norvegicus; assay: Change in heart rate after iv administration of 400 ug/Kg in the presence of noradrenaline (agonist) in anesthetized rats; format: functional
# [6] = system: Rattus norvegicus; assay: Change in stroke volume after iv administration of 50 ug/Kg in anesthetized rats; format: functional
# Outline: (§4)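 Male Wistar rats (299 ± 3 g) were anesthetized with ethylurethane ip, tracheally cannulated and breathing spontaneously, at 37 °C, and stabilized for 60 min. Doses of 50-3200 µg/kg (ratio 2.0) in saline were injected by femoral vein, 50 µL each. Recordings: femoral arterial BP, electromagnetic abdominal-aortic flow, SV from integrated pulsatile flow, polygraphic RF. Peak changes, mean ± SE, n = 12 (n = 7 at 3200).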
# [7] = system: Rattus norvegicus; assay: Change in heart rate after iv administration of 100 ug/Kg in anesthetized rats; format: functional
# Outline: (§5)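 Adult male Wistar rats under ip ethylurethane (10% w/v in saline, 1 mL/kg) with tracheal cannula and spontaneous breathing, kept at 37 °C. Arterial BP was recorded by femoral artery catheter; compound in saline (50 µL) was given via femoral vein at 50–3200 µg/kg, ratio 2.0. Peak change is given as mean ± SE, n = 12 (n = 7 at 3200 µg/kg).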
# [8] = system: Rattus norvegicus; assay: Change in diastolic blood pressure after iv administration of 4.12 uM/Kg in anesthetized rats; format: functional, Artery
# [9] = system: Rattus norvegicus; assay: Maximum rate of rise of the left ventricular isovolumetric pressure after iv administration of 800 ug/Kg compound (treatment with reserpine(5 mg/kg/day for 2 days, ip)in anesthetized rats; format: functional, Heart left ventricle; outline: as §1
# [10] = system: Rattus norvegicus; assay: Change in diastolic blood pressure after iv administration of 200 ug/Kg in anesthetized rats; format: functional, Artery; outline: as §5
# [11] = system: Rattus norvegicus; assay: Maximum rate of rise of the left ventricular isovolumetric pressure was measured after iv administration of 400 ug/Kg in the presence of acetylcholine (agonist) in anesthetized rats; format: functional, Heart left ventricle; outline: as §3
# [12] = system: Rattus norvegicus; assay: Change in heart rate after iv administration of 400 ug/Kg in the presence of isoprenaline (agonist) in anesthetized rats; format: functional; outline: as §2
# [13] = system: Rattus norvegicus; assay: Maximum rate of rise of the left ventricular isovolumetric pressure was measured after iv administration of 100 ug/Kg in anesthetized rats; format: functional, Heart left ventricle
# Outline: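 Urethane-anesthetized (10% w/v, […] ip in saline) adult male Wistar rats, trachea cannulated, breathing spontaneously, 37 °C. Femoral artery catheter for blood pressure, femoral vein for dosing. Sequential iv doses 50–3200 µg/kg (ratio 2.0) in saline, each given after parameters returned to baseline. Peak changes recorded; means ± SE, n = 12 (n = 7 at 3200 µg/kg).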
# [14] = system: Rattus norvegicus; assay: Change in stroke volume after iv administration of 400 ug/Kg in anesthetized rats; format: functional; outline: as §4
# [15] = system: Rattus norvegicus; assay: Change in diastolic blood pressure after iv administration of 400 ug/Kg compound (treatment with hexamethonium (5 mg/Kg, iv)in anesthetized rats; format: functional, Artery
# Outline: (§6)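 In anesthetized male Wistar rats, responses to iv compound (200–1600 µg/kg, ratio 2.0) were measured alone and under three pretreatments: continuous iv papaverine infusion (1 mg/kg/min), ip reserpine (5 mg/kg/day for 2 days), or iv hexamethonium (5 mg/kg). Peak changes are given as mean ± SE, n = 6 per group; p < 0.05 versus control.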
# [16] = system: Rattus norvegicus; assay: Change in systolic blood pressure after iv administration of 1600 ug/Kg compound (treatment with papaverine(1 mg/Kg/min, iv)in anesthetized rats; format: functional, Artery
# Outline: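 Urethane-anesthetized male Wistar rats, 6 per group, received iv doses of 200-1600 µg/kg (ratio 2.0) given alone or under a pretreatment. Pretreatments were continuous iv papaverine infusion (1 mg/kg/min), reserpine 5 mg/kg/day ip for 2 days, or hexamethonium 5 mg/kg iv. Peak changes in femoral arterial BP and HR were recorded; values are mean ± SE.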
# [17] = system: Rattus norvegicus; assay: Change in mean aortic flow after iv administration of 50 ug/Kg in anesthetized rats; format: functional; outline: as §4
# [18] = system: Rattus norvegicus; assay: Maximum rate of rise of the left ventricular isovolumetric pressure after iv administration of 1600 ug/Kg compound (treatment with reserpine(5 mg/kg/day for 2 days, ip)in anesthetized rats; format: functional, Heart left ventricle; outline: as §1
# [19] = system: Rattus norvegicus; assay: Maximum rate of rise of the left ventricular isovolumetric pressure was measured after iv administration of 1600 ug/Kg in the presence of isoprenaline (agonist) in anesthetized rats; format: functional, Heart left ventricle; outline: as §3
# [20] = system: Rattus norvegicus; assay: Maximum rate of rise of the left ventricular isovolumetric pressure was measured after iv administration of 1600 ug/Kg compound (treatment with papaverine(1 mg/Kg/min, iv)in anesthetized rats; format: functional, Heart left ventricle; outline: as §1
# [21] = system: Rattus norvegicus; assay: Change in diastolic blood pressure after iv administration of 800 ug/Kg compound (treatment with hexamethonium (5 mg/Kg, iv)in anesthetized rats; format: functional, Artery; outline: as §6
# [22] = system: Rattus norvegicus; assay: Change in heart rate after iv administration of 4.12 uM/Kg in anesthetized rats; format: functional
# [23] = system: Rattus norvegicus; assay: Change in systolic blood pressure after iv administration of 4.12 uM/Kg in anesthetized rats; format: functional, Artery
# Outline: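 Doses were 4.12 µM/kg (two agents), guanethidine 25, clonidine 0.108, hexamethonium 12, reserpine 8, papaverine 5 and histamine […]. Peak changes in systolic BP or HR were recorded.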
# [24] = system: Rattus norvegicus; assay: Change in systolic blood pressure after iv administration of 3200 ug/Kg in anesthetized rats; format: functional, Artery; outline: as §4
# [25] = system: Rattus norvegicus; assay: Maximum rate of rise of the left ventricular isovolumetric pressure after iv administration of 400 ug/Kg compound (treatment with hexamethonium (5 mg/Kg, iv)in anesthetized rats; format: functional, Heart left ventricle; outline: as §1
structure (smiles),measurement,setting,value
COc1ccc(C2C(c3ccc(OC)c(OC)c3)[C@H](C(=O)NCCCC/N=C(\N)NCC=C(C)C)[C@@H]2C(=O)NCCCC/N=C(\N)NCC=C(C)C)cc1OC (stereo partly specified) [CARACASANDIAMIDE],BP,[1],-11 mmHg
same,BP,[2],10 mmHg
same,Heart rate,[3],-30 beats min-1
same,BP,[4],31 mmHg
same,Heart rate,[5],23 beats min-1
same,Change in stroke volume,[6],36%
same,Change in heart rate,[7],-3%
same,Heart rate,[7],-10 beats min-1
same,BP,[8],-47 mmHg
same,dP/dt,[9],720 mmHg s-1
same,BP,[10],-13 mmHg
same,Change in BP,[10],-17%
same,dP/dt,[11],-5820 mmHg s-1
same,Heart rate,[12],69 beats min-1
same,Change in dP/dt,[13],18%
same,dP/dt,[13],1129 mmHg s-1
same,Change in stroke volume,[14],-23%
same,Stroke volume,[14],-46 µL
same,BP,[15],-45 mmHg
same,BP,[16],-33 mmHg
same,Change in mean aortic flow,[17],26%
same,Mean aortic flow,[17],19 mL/min
same,dP/dt,[18],1238 mmHg s-1
same,dP/dt,[19],14552 mmHg s-1
same,dP/dt,[20],3321 mmHg s-1
same,BP,[21],-53 mmHg
same,Heart rate,[22],-35 beats min-1
same,BP,[23],-43 mmHg
same,BP,[24],-48 mmHg
same,Change in BP,[24],-46%
same,dP/dt,[25],3938 mmHg s-1
